# From ChEMBL document CHEMBL1137367, “Design, synthesis, and preliminary evaluation of doxazolidine carbamates as prodrugs activated by carboxylesterases” (J Med Chem, 2006)
# Assays:
# [1] = tested on: SK-HEP1; assay: Growth inhibition of SK-HEP-1 cells by crystal violet assay after 24 hrs; format: functional, cell-based; details: Homo sapiens, SK-HEP1, 24 h
# Outline: (§1)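 Cancer lines were grown in RPMI 1640 with 10% FCS and 1% pen-strep and seeded at 1000 cells/well overnight. Drug was given in serum-free medium for 3 or 24 h, then fresh complete medium until controls reached ~80% confluence (3-5 days). Cells were fixed with glutaraldehyde and stained with crystal violet, solubilised in 70% ethanol and read at 588 nm. IC50 is log molar, with six replicates per concentration and ≥2 experiments.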
# [2] = tested on: H9c2; assay: Growth inhibition of H9c2(2-1) cells by crystal violet assay after 24 hrs; details: Rattus norvegicus, H9c2, 24 h
# [3] = tested on: SHP77; assay: Growth inhibition of SHP77 cells by crystal violet assay after 24 hrs; format: functional, cell-based; details: Homo sapiens, SHP77, 24 h; outline: as §1
# [4] = tested on: DU-145; assay: Growth inhibition of DU145 cells by crystal violet assay after 24 hrs; format: functional, cell-based; details: Homo sapiens, DU-145, 24 h; outline: as §1
# [5] = tested on: NCI/ADR-RES; assay: Growth inhibition of MCF7/Adr cells by crystal violet assay after 24 hrs; format: functional, cell-based; details: Homo sapiens; outline: as §1
# [6] = tested on: Vero; assay: Cytotoxicity against Vero cells by MTT assay after 24 hrs; format: functional, cell-based; details: Chlorocebus sabaeus
# Outline: (§2)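 Vero cells were grown in DMEM with 10% FCS and 1% pen-strep at 37 °C in 5% CO2. They were seeded at 1000 cells/well and left overnight to adhere. Drug was given in serum-free medium for 3 or 24 h, then replaced with fresh complete medium until untreated wells reached ~80% confluence (3-5 days). MTT was read at 554 nm and IC50 given as log molar. Each concentration was run in six wells, each experiment at least twice.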
# [7] = tested on: HepG2; assay: Growth inhibition of HepG2 cells by crystal violet assay after 24 hrs; format: functional, cell-based; details: Homo sapiens, HepG2, 24 h; outline: as §1
# [8] = tested on: MCF7; assay: Growth inhibition of MCF7 cells by crystal violet assay after 24 hrs; format: functional, cell-based; details: Homo sapiens, MCF7, 24 h; outline: as §1
# [9] = tested on: H9c2; assay: Growth inhibition of rat H9c2(2-1) cells by MTT assay after 3 hrs; format: functional, cell-based; details: H9c2, 3 h
# Outline: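 Rat cardiomyocytes were kept in DMEM with 10% FCS and pen-strep and seeded at 500 cells/well overnight. They got serum-free drug medium for 3 h, then fresh complete medium until controls reached ~80% confluence (3-5 days). Read-out was MTT optical density at 554 nm, with IC50 as log molar concentration. There were six replicates per concentration and at least two experiments.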
# [10] = tested on: MCF7; assay: Growth inhibition of MCF7 cells by crystal violet assay after 3 hrs; format: functional, cell-based; details: Homo sapiens, MCF7, 3 h
# Outline: (§3)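 Cells were seeded at 1000/well and left to adhere overnight at 37 °C in 5% CO2. They were then exposed for 3 h to a range of drug concentrations in serum-free RPMI 1640. Medium was replaced with fresh RPMI containing 10% fetal calf serum and 1% pen-strep, and cells were grown until untreated controls reached ~80% confluence (3-5 days). Cells were fixed with glutaraldehyde, stained with crystal violet, and the dye was solubilised in 70% ethanol before reading OD at 588 nm. IC50 is given as log molar. Each concentration was run six-fold, and each experiment at least twice.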
# [11] = tested on: NCI/ADR-RES; assay: Growth inhibition of MCF7/Adr cells by crystal violet assay after 3 hrs; format: functional, cell-based; details: Homo sapiens; outline: as §1
# [12] = tested on: HepG2; assay: Growth inhibition of HepG2 cells by crystal violet assay after 3 hrs; format: functional, cell-based; details: Homo sapiens, HepG2, 3 h; outline: as §3
# [13] = tested on: SK-HEP1; assay: Growth inhibition of SK-HEP-1 cells by crystal violet assay after 3 hrs; format: functional, cell-based; details: Homo sapiens, SK-HEP1, 3 h; outline: as §1
# [14] = tested on: Vero; assay: Cytotoxicity against Vero cells by MTT assay after 3 hrs; format: functional, cell-based; details: Chlorocebus sabaeus; outline: as §2
# [15] = tested on: SK-HEP1; assay: Decrease in drug uptake in SK-HEP-1 cells by flow cytometry at 0.5 uM in presence of 10% fetal bovine serum; format: functional, Homo sapiens; set-up: scale not given: the % may be the effect or the level left
# Outline: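 SK-HEP-1 cells at 200,000 per well were attached overnight. They were then exposed at 37 °C to 0.5 μM drug (final) in RPMI with 10% fetal bovine serum or without serum. Cells were trypsinized at 0.5, 1, 1.5, 2 and 3 h and Dox fluorophore measured by flow cytometry. Mean fluorescence was divided by untreated control to give relative fluorescence.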
# [16] = Stability in buffer at pH 7.4 after 24 hrs; format: physicochemical; details: pH 7.4, 24 h
# Outline: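 The compound was held in pH 7.4 buffer, without cells or growth medium, for 24 h at ambient temperature. Hydrolysis was followed by HPLC.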
SMILES,IC50 [1] [nM],IC50 [4] [nM],IC50 [7] [nM],IC50 [8] [nM],Stability [16],IC50 [2] [nM],IC50 [3] [nM],IC50 [5] [nM],IC50 [6] [nM],IC50 [9] [nM],IC50 [10] [nM],IC50 [11] [nM],IC50 [12] [nM],IC50 [13] [nM],IC50 [14] [nM],Activity [15] [%]
CCCCOC(=O)N1CO[C@@H]2[C@H](C)O[C@@H](O[C@H]3C[C@](O)(C(=O)CO)Cc4c(O)c5c(c(O)c43)C(=O)c3c(OC)cccc3C5=O)C[C@@H]21,398,398,200,794,,1580,251,631,501,,,,,,,
CCOC(=O)N1CO[C@@H]2[C@H](C)O[C@@H](O[C@H]3C[C@](O)(C(=O)CO)Cc4c(O)c5c(c(O)c43)C(=O)c3c(OC)cccc3C5=O)C[C@@H]21,> 1000,,> 1000,< 1000,,,,> 10000,,1580,> 1000,5010,> 1000,> 1000,,
COc1cccc2c1C(=O)c1c(O)c3c(c(O)c1C2=O)C[C@@](O)(C(=O)CO)C[C@@H]3O[C@H]1C[C@@H]2NCO[C@@H]2[C@H](C)O1 [DOXAZOLIDINE],,,,,,,,,7.94,31.6,3.16,3.16,10,3.98,6.31,
COc1cccc2c1C(=O)c1c(O)c3c(c(O)c1C2=O)C[C@@](O)(C(=O)CO)C[C@@H]3O[C@H]1C[C@H](N)[C@H](O)[C@H](C)O1 [DOXORUBICIN],50.1,31.6,31.6,12.6,,20,126,2510,501,31.6,316,6310,200,100,1000,

# Further compounds by falling IC50 [1], results first:
IC50 [1] [nM],IC50 [4] [nM],IC50 [7] [nM],IC50 [8] [nM],Stability [16],SMILES,IC50 [2] [nM],IC50 [3] [nM],IC50 [5] [nM],IC50 [6] [nM],IC50 [9] [nM],IC50 [10] [nM],IC50 [11] [nM],IC50 [12] [nM],IC50 [13] [nM],IC50 [14] [nM],Activity [15] [%]
1580,501,20,79400,,CCCCOC(=O)Nc1ccc(COC(=O)N2CO[C@@H]3[C@H](C)O[C@@H](O[C@H]4C[C@](O)(C(=O)CO)Cc5c(O)c6c(c(O)c54)C(=O)c4c(OC)cccc4C6=O)C[C@@H]32)cc1,63.1,79.4,1260,794,,,,,,,
1000,200,50.1,2510,,CCCCCOC(=O)Nc1ccc(COC(=O)N2CO[C@@H]3[C@H](C)O[C@@H](O[C@H]4C[C@](O)(C(=O)CO)Cc5c(O)c6c(c(O)c54)C(=O)c4c(OC)cccc4C6=O)C[C@@H]32)cc1,631,50.1,316,1000,,,,,,,
200,1000,316,794,Stable,CCCCCOC(=O)N1CO[C@@H]2[C@H](C)O[C@@H](O[C@H]3C[C@](O)(C(=O)CO)Cc4c(O)c5c(c(O)c43)C(=O)c3c(OC)cccc3C5=O)C[C@@H]21,251,501,1000,5010,,> 1000,,> 1000,> 1000,3980,25
